Laboratory results from ChEMBL document CHEMBL2346637, “Effects of alkyl side chain modification of coenzyme Q10 on mitochondrial respiratory chain function and cytoprotection” (Bioorg Med Chem, 2013).

Test system: CCRF-CEM
Test: Cytoprotective effect in human CEM cells assessed as reduction of diethyl maleate-induced oxidative stress measured cell viability at 5 uM incubated for 17 hrs prior to diethyl maleate challenge measured after 6 hrs by trypan blue exclusion assay relative to untreated control
Format: functional
Outline: (§1)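 CEM cells seeded at 5 × 10⁵ cells/mL with compound and held 17 h at 37 °C, 5% CO₂. Oxidative stress then induced with 5 mM DEM for 6 h. Viability counted on a hemocytometer by 0.4% trypan blue exclusion and expressed as percent of untreated control (untreated = 100%). Means ± S.E.M., n = 3.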

Compound	Activity
COC1=C(OC)C(=O)C(CCCCCCCCCCC2CCCCC2)=C(C)C1=O	93%
COC1=C(OC)C(=O)C(CCCCCCCCCCO)=C(C)C1=O [IDEBENONE]	74%
COC1=C(OC)C(=O)C(CCCCCCCCCCN=[N+]=[N-])=C(C)C1=O	92%

Test system: CCRF-CEM
Test: Cytoprotective effect in human CEM cells assessed as reduction of diethyl maleate-induced oxidative stress measured cell viability at 1 uM incubated for 17 hrs prior to diethyl maleate challenge measured after 6 hrs by trypan blue exclusion assay relative to untreated control
Format: functional
Outline: as §1

Compound	Activity
COC1=C(OC)C(=O)C(CCCCCCCCCCC2CCCCC2)=C(C)C1=O	87%
COC1=C(OC)C(=O)C(CCCCCCCCCCO)=C(C)C1=O [IDEBENONE]	71%
COC1=C(OC)C(=O)C(CCCCCCCCCCN=[N+]=[N-])=C(C)C1=O	72%

Test system: CCRF-CEM
Test: Cytoprotective effect in human CEM cells assessed as reduction of diethyl maleate-induced oxidative stress measured cell viability at 0.5 uM incubated for 17 hrs prior to diethyl maleate challenge measured after 6 hrs by trypan blue exclusion assay relative to untreated control
Format: functional
Outline: as §1

Compound	Activity
COC1=C(OC)C(=O)C(CCCCCCCCCCC2CCCCC2)=C(C)C1=O	83%
COC1=C(OC)C(=O)C(CCCCCCCCCCO)=C(C)C1=O [IDEBENONE]	38%
COC1=C(OC)C(=O)C(CCCCCCCCCCN=[N+]=[N-])=C(C)C1=O	21%

Test system: CCRF-CEM
Test: Cytoprotective effect in human CEM cells assessed as reduction of diethyl maleate-induced oxidative stress measured cell viability at 0.1 uM incubated for 17 hrs prior to diethyl maleate challenge measured after 6 hrs by trypan blue exclusion assay relative to untreated control
Format: functional
Outline: as §1

Compound	Activity
COC1=C(OC)C(=O)C(CCCCCCCCCCC2CCCCC2)=C(C)C1=O	76%
COC1=C(OC)C(=O)C(CCCCCCCCCCO)=C(C)C1=O [IDEBENONE]	25%
COC1=C(OC)C(=O)C(CCCCCCCCCCN=[N+]=[N-])=C(C)C1=O	11%

Test system: CCRF-CEM
Test: Blockade of diethyl maleate-induced mitochondrial membrane potential collapse in human CEM cells assessed as cells with intact mitochondrial membrane potential at 1 uM incubated for 16 hrs prior to diethyl maleate challenge measured after 120 mins by TMRM-based flow cytometric analysis (reference value: 12%)
Format: functional
Outline: (§2)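 Pretreatment: CEM cells (5 × 10⁵) with or without compound for 16 h, then 5 mM DEM for 120 min. Cells washed and resuspended in PBS with glucose, stained with 250 nM TMRM for 15 min at 37 °C in the dark, washed, and read at once by flow cytometry (488 nm excitation, FL2-H). 10,000 events per run. Percentage of cells with intact potential taken from the top-right quadrant. FCCP served as depolarized control. Means ± SEM of three independent experiments in duplicate.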

Compound	Activity
COC1=C(OC)C(=O)C(CCCCCCCCCCC2CCCCC2)=C(C)C1=O	91%
COC1=C(OC)C(=O)C(CCCCCCCCCCO)=C(C)C1=O [IDEBENONE]	59%
COC1=C(OC)C(=O)C(CCCCCCCCCCN=[N+]=[N-])=C(C)C1=O	65%

Test system: CCRF-CEM
Test: Blockade of diethyl maleate-induced mitochondrial membrane potential collapse in human CEM cells assessed as cells with intact mitochondrial membrane potential at 0.5 uM incubated for 16 hrs prior to diethyl maleate challenge measured after 120 mins by TMRM-based flow cytometric analysis (reference value: 12%)
Format: functional
Outline: as §2

Compound	Activity
COC1=C(OC)C(=O)C(CCCCCCCCCCC2CCCCC2)=C(C)C1=O	84%
COC1=C(OC)C(=O)C(CCCCCCCCCCO)=C(C)C1=O [IDEBENONE]	35%
COC1=C(OC)C(=O)C(CCCCCCCCCCN=[N+]=[N-])=C(C)C1=O	50%

Test system: CCRF-CEM
Test: Antioxidant activity in human CEM cells assessed as suppression of diethyl maleate-induced ROS production at 2.5 uM incubated for 16 hrs prior to diethyl maleate challenge measured after 1 hr by DCFH-DA staining-based flow cytometric analysis relative to untreated control
Format: functional
Outline: (§3)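 CEM cells (5 × 10⁵ in 1 mL) preincubated with compound 16 h at 37 °C, 5% CO₂; then 5 mM DEM for 1 h. Cells washed in PBS and loaded with 10 µM DCFH-DA for 25 min at 37 °C in the dark, then washed twice. Read by flow cytometry, 488 nm excitation, FL1-H 530 nm channel, 10,000 events after debris gating.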

Compound	Activity
COC1=C(OC)C(=O)C(CCCCCCCCCCC2CCCCC2)=C(C)C1=O	100%
COC1=C(OC)C(=O)C(CCCCCCCCCCO)=C(C)C1=O [IDEBENONE]	65%
COC1=C(OC)C(=O)C(CCCCCCCCCCN=[N+]=[N-])=C(C)C1=O	87%

Test system: CCRF-CEM
Test: Antioxidant activity in human CEM cells assessed as suppression of diethyl maleate-induced ROS production at 1 uM incubated for 16 hrs prior to diethyl maleate challenge measured after 1 hr by DCFH-DA staining-based flow cytometric analysis relative to untreated control
Format: functional
Outline: as §3

Compound	Activity
COC1=C(OC)C(=O)C(CCCCCCCCCCC2CCCCC2)=C(C)C1=O	100%
COC1=C(OC)C(=O)C(CCCCCCCCCCO)=C(C)C1=O [IDEBENONE]	45%
COC1=C(OC)C(=O)C(CCCCCCCCCCN=[N+]=[N-])=C(C)C1=O	71%

Test system: not listed separately
Test: Effect on cellular respiration in rat RGC5 cells assessed as increase in mitochondrial oxygen consumption at 10 uM after 24 hrs by fluorescence assay relative to vehicle-treated control
Format: functional
Outline: (§4)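 RGC-5 cells (DMEM, 10% FBS, phenol-red free) at 70,000 per well in 384-well oxygen biosensor plates, allowed to attach 20–30 min. Compounds added from DMSO stock via PBS dilution, final 3 or 10 µM, 0.1% DMSO. Six vehicle and six FCCP wells per plate. Incubated at 37 °C, 5% CO₂ for 1.5 or 24 h. Fluorescence read at 485/630 nm and expressed as fold change over vehicle at each time point. Two-tailed t test.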

Compound	fold change (FC)
COC1=C(OC)C(=O)C(CCCCCCCCCCC2CCCCC2)=C(C)C1=O	1.51
COC1=C(OC)C(=O)C(CCCCCCCCCCO)=C(C)C1=O [IDEBENONE]	0.98
COC1=C(OC)C(=O)C(CCCCCCCCCCN=[N+]=[N-])=C(C)C1=O	1.01

Test system: not listed separately
Test: Effect on cellular respiration in rat RGC5 cells assessed as increase in mitochondrial oxygen consumption at 3 uM after 24 hrs by fluorescence assay relative to vehicle-treated control
Format: functional
Outline: as §4

Compound	fold change (FC)
COC1=C(OC)C(=O)C(CCCCCCCCCCC2CCCCC2)=C(C)C1=O	1.06
COC1=C(OC)C(=O)C(CCCCCCCCCCO)=C(C)C1=O [IDEBENONE]	0.98
COC1=C(OC)C(=O)C(CCCCCCCCCCN=[N+]=[N-])=C(C)C1=O	1.68

Test system: not listed separately
Test: Effect on cellular respiration in rat RGC5 cells assessed as increase in mitochondrial oxygen consumption at 10 uM after 1.5 hrs by fluorescence assay relative to vehicle-treated control
Format: functional
Outline: as §4

Compound	fold change (FC)
COC1=C(OC)C(=O)C(CCCCCCCCCCC2CCCCC2)=C(C)C1=O	1.21
COC1=C(OC)C(=O)C(CCCCCCCCCCO)=C(C)C1=O [IDEBENONE]	0.99
COC1=C(OC)C(=O)C(CCCCCCCCCCN=[N+]=[N-])=C(C)C1=O	0.97

Test system: not listed separately
Test: Effect on cellular respiration in rat RGC5 cells assessed as increase in mitochondrial oxygen consumption at 3 uM after 1.5 hrs by fluorescence assay relative to vehicle-treated control
Format: functional
Outline: as §4

Compound	fold change (FC)
COC1=C(OC)C(=O)C(CCCCCCCCCCC2CCCCC2)=C(C)C1=O	1.17
COC1=C(OC)C(=O)C(CCCCCCCCCCO)=C(C)C1=O [IDEBENONE]	1.12
COC1=C(OC)C(=O)C(CCCCCCCCCCN=[N+]=[N-])=C(C)C1=O	1.01

Species on record: Bos taurus
Test: Inhibition of NADH-ubiquinone oxidoreductase activity in bovine heart submitochondrial particles using coenzyme Q1 as substrate after 5 mins by spectrophotometric analysis relative to untreated control
Outline: (§5)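 Twelve micrograms of bovine heart SMPs incubated 5 min at 39 °C with compound in 50 mM phosphate buffer, pH 7.4, with 0.25 M sucrose, 1 mM MgCl₂, antimycin A and 2 mM KCN. Reaction started with NADH and coenzyme Q₁ (each 50 µM). Decrease in NADH absorbance read at 340 nm. IC₅₀ and maximum achievable inhibition reported.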

Compound	Imax
COC1=C(OC)C(=O)C(CCCCCCCCCCC2CCCCC2)=C(C)C1=O	55.4%
COC1=C(OC)C(=O)C(CCCCCCCCCCO)=C(C)C1=O [IDEBENONE]	75%

Molecular target: not listed separately
Test: Inhibition of NADH-ubiquinone oxidoreductase activity in bovine heart submitochondrial particles using coenzyme Q1 as substrate after 5 mins by spectrophotometric analysis
Parameters: species or system Bos taurus
Outline: as §5

Compound	IC50
COC1=C(OC)C(=O)C(CCCCCCCCCCC2CCCCC2)=C(C)C1=O	14.9 µM
COC1=C(OC)C(=O)C(CCCCCCCCCCO)=C(C)C1=O [IDEBENONE]	5.8 µM
COC1=C(OC)C(=O)C(CCCCCCCCCCN=[N+]=[N-])=C(C)C1=O	> 30 µM

Species on record: Bos taurus
Test: Inhibition of NADH oxidase in bovine heart submitochondrial particles at 10 uM after 5 mins by spectrophotometric analysis relative to untreated control
Parameters: scale not given: the % may be the effect or the level left
Outline: (§6)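 Bovine heart SMPs, stored in 0.25 M sucrose/10 mM Tris–HCl pH 7.4, were assayed at 30 µg protein/mL in 50 mM Hepes pH 7.5 with 5 mM MgCl₂ at 30 °C. SMPs pre-equilibrated with inhibitor for 5 min. NADH oxidation followed at 340 nm (ε 6.22 mM⁻¹ cm⁻¹). Initial rates taken from the linear trace and expressed relative to untreated control.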

Compound	activity
COC1=C(OC)C(=O)C(CCCCCCCCCCC2CCCCC2)=C(C)C1=O	78.7%
COC1=C(OC)C(=O)C(CCCCCCCCCCO)=C(C)C1=O [IDEBENONE]	13.4%
COC1=C(OC)C(=O)C(CCCCCCCCCCN=[N+]=[N-])=C(C)C1=O	64%

Species on record: Bos taurus
Test: Inhibition of NADH oxidase in bovine heart submitochondrial particles at 5 uM after 5 mins by spectrophotometric analysis relative to untreated control
Parameters: scale not given: the % may be the effect or the level left
Outline: as §6

Compound	activity
COC1=C(OC)C(=O)C(CCCCCCCCCCC2CCCCC2)=C(C)C1=O	81.9%
COC1=C(OC)C(=O)C(CCCCCCCCCCO)=C(C)C1=O [IDEBENONE]	20.3%
COC1=C(OC)C(=O)C(CCCCCCCCCCN=[N+]=[N-])=C(C)C1=O	75%

Species on record: Bos taurus
Test: Inhibition of NADH oxidase in bovine heart submitochondrial particles at 1 uM after 5 mins by spectrophotometric analysis relative to untreated control
Parameters: scale not given: the % may be the effect or the level left
Outline: as §6

Compound	activity
COC1=C(OC)C(=O)C(CCCCCCCCCCC2CCCCC2)=C(C)C1=O	88.3%
COC1=C(OC)C(=O)C(CCCCCCCCCCO)=C(C)C1=O [IDEBENONE]	58.3%
COC1=C(OC)C(=O)C(CCCCCCCCCCN=[N+]=[N-])=C(C)C1=O	89.8%
